Test results: ChEMBL document CHEMBL4422671, “New Quinolylnitrones for Stroke Therapy: Antioxidant and Neuroprotective ( Z)- N- tert-Butyl-1-(2-chloro-6-methoxyquinolin-3-yl)methanimine Oxide as a New Lead-Compound for Ischemic Stroke Treatment” (J Med Chem, 2019)
The source made the active and inactive calls. The calls are words filed in the database; no cut-off is given here.

What was measured:
[1] = Antioxidant activity assessed as DPPH free radical scavenging activity at 0.1 mM measured after 20 to 60 mins; assay type: functional
How it was run: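 DPPH 0.1 mM in absolute ethanol with compound at 0.1 mM final (from DMSO). Absorbance at 517 nm recorded after 20 and 60 min at rt. NDGA as standard.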

Mus musculus [2] = assay: (§1) Neuroprotective activity in C57BL/6 mouse model of ischemia-induced cerebral ischemia model assessed reduction in neuronal cell death in cortical region at 1.5 mg/kg, ip administered at onset of reperfusion period and measured at 5 days reperfusion post ischemia by Fluoro-Jade-staining assay based relative to control; assay type: functional; set-up: scale not given: the % may be the effect or the level left
[3] = biological target: Lipoxygenase (Glycine max) (UniProt Q39829); assay: Inhibition of soybean lipoxygenase at 1 to 100 uM using sodium linoleate as substrate by UV-based analysis relative to control
How it was run: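 Soybean lipoxygenase (enzyme 1/9 ×10⁻⁴ w/v in saline) incubated at rt with 0.1 mM sodium linoleate and compound in DMSO, at several concentrations from 1 to 100 µM diluted from 10 mM stock. Conversion to 13-hydroperoxylinoleic acid recorded at 234 nm; IC50 derived. NDGA as reference inhibitor.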

[4] = Neuroprotective activity against oxygen-glucose deprivation-induced cell death in Sprague-Dawley rat primary neuronal cells assessed as cell viability at 100 uM treated at onset of recovery period and measured at 24 hrs of recovery by MTT assay relative to control; assay type: functional; details: Primary neuron, read-out: Activity
How it was run: (§2)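 Rat cortical neurons from E16–17 Sprague-Dawley embryos, used at 6–7 days in serum-free medium. OGD: glucose-free medium bubbled with 95% N2/5% CO2, <0.1% O2, 6.5% CO2, 37 °C, 4 h. Compound added at start of 24 h normoxic recovery. Viability by MTT (0.2 mg/mL, 1.5 h), lysis with HCl/SDS, read at 595/690 nm, relative to 100% control. Four to eight culture batches, each in quadruplicate.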

Mus musculus [5] = assay: Neuroprotective activity in C57BL/6 mouse model of transient middle cerebral artery occlusion-induced ttransient focal cerebral ischemia assessed decrease in motor deficit at 1.5 to 2 mg/kg, ip measured after 48 hrs post dose by grip strength Test; assay type: functional, organism-based
How it was run: (§3)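 Male C57BL/6 mice (9–12 weeks) under isoflurane. Distal MCA compressed 60 min with a needle, occlusion confirmed by laser-Doppler; buprenorphine given sc. Compound given ip at reperfusion onset. Grip strength recorded at 24 and 48 h versus presurgery. Infarct area/volume measured at 48 h from TTC-stained 1 mm coronal sections. n = 8 per group.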

Mus musculus [6] = assay: Neuroprotective activity in C57BL/6 mouse model of transient middle cerebral artery occlusion-induced ttransient focal cerebral ischemia assessed decrease in motor deficit at 2 mg/kg, ip measured after 24 hrs post dose by grip strength Test; assay type: functional, organism-based; how it was run: as §3
Mus musculus [7] = assay: Neuroprotective activity in C57BL/6 mouse model of ischemia-induced cerebral ischemia model assessed as reduction in apoptosis in hippocampal CA1 region at 1.5 mg/kg, ip administered at onset of reperfusion period and measured at 5 days reperfusion post ischemia by TUNNEL assay relative to control; assay type: functional; set-up: scale not given: the % may be the effect or the level left
Mus musculus [8] = assay: Neuroprotective activity in C57BL/6 mouse model of ischemia-induced cerebral ischemia model assessed reduction in neurodeficit score at 1.5 mg/kg, ip administered at onset of reperfusion period and measured at 5 days reperfusion post ischemia; assay type: functional, organism-based
[9] = Antioxidant activity assessed as superoxide anion scavenging activity at 0.1 mM pH 7.4 after 10 mins by NBT assay; assay type: functional
How it was run: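 Superoxide generated by xanthine/xanthine oxidase (0.07 U/mL) in 0.1 M phosphate buffer pH 7.4 containing NBT and compound at 0.1 mM final. After 10 min at rt, absorbance read at 560 nm. Caffeic acid as standard.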

[10] = Antioxidant activity assessed as ABTS radical cation scavenging activity by measuring trolox equivalents at 10 uL after 1 min; assay type: functional
How it was run: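 ABTS radical cation made from 2 mM aqueous ABTS plus 0.17 mM potassium persulfate in 20 mM phosphate buffer pH 7.4, kept 12–16 h dark at rt. Diluted with ethanol to A734 0.70, then mixed with 10 μL compound from 10 mM stock. Absorbance read at rt 1 min after mixing. Trolox as standard.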

Mus musculus [11] = assay: Neuroprotective activity in C57BL/6 mouse model of transient middle cerebral artery occlusion-induced ttransient focal cerebral ischemia assessed decrease in motor deficit by measuring improvement in grip strength at 1.5 to 2 mg/kg, ip measured after 48 hrs post dose by grip strength Test; assay type: functional; set-up: scale not given: the % may be the effect or the level left; how it was run: as §3
[12] = (§4) Cytotoxicity in oxygen-glucose deprivation-induced Sprague-Dawley rat primary neuronal cells assessed as reduction in cell viability at 250 uM pretreated for 24 hrs followed by OGD challenge for 4 hrs and measured after 24 hrs of recovery period post OGD measured by MTT assay; assay type: cell-based; details: primary neuron
How it was run: (§5)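 Rat cortical neuron cultures (E16–17 Sprague-Dawley, 6–7 days in vitro) treated with compound (1–250 µM range) 24 h before 4 h OGD at <0.1% O2, 37 °C. Cells then recovered 24 h under normoxia with glucose. Viability by MTT absorbance at 595/690 nm, relative to untreated control.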

Mus musculus [13] = assay: Neuroprotective activity in C57BL/6 mouse model of ischemia-induced cerebral ischemia model assessed as reduction in apoptosis in cortical region at 1.5 mg/kg, ip administered at onset of reperfusion period and measured at 5 days reperfusion post ischemia by TUNNEL assay relative to control; assay type: functional; set-up: scale not given: the % may be the effect or the level left
[14] = Antioxidant activity assessed as hydroxyl radical scavenging activity at 0.1 mM measured after 30 mins; assay type: functional
How it was run: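 Hydroxyl radicals from Fe3+/ascorbic acid: EDTA 0.1 mM, Fe3+ 167 μM, DMSO 33 mM, compound 0.1 mM and ascorbic acid 10 mM in 50 mM phosphate buffer pH 7.4. Incubated 37 °C for 30 min, stopped with 17% w/v TCA. Read-out is inhibition of formaldehyde formation, given as % scavenging. Trolox as reference.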

[15] = Antiinflammatory activity assessed as NO release at 100 uM after 60 mins in presence of L-cysteine by Griess reagent-based relative to control; assay type: functional
How it was run: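 NO-release test: compound at 100 μM final (from DMSO) in 50 mM phosphate buffer pH 7.4 containing 1 mM L-cysteine, 60 min at 37 °C. Reaction mixture then treated with Griess reagent, left 10 min at rt, absorbance read at 540 nm. Sodium nitroprusside as standard. Mean of three to four determinations.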

Mus musculus [16] = assay: Neuroprotective activity in C57BL/6 mouse model of transient middle cerebral artery occlusion-induced ttransient focal cerebral ischemia assessed decrease in size of ischemic lesion at 2 mg/kg, ip measured after 48 hrs post dose relative to control; assay type: functional; set-up: scale not given: the % may be the effect or the level left; how it was run: as §3
[17] = Neuroprotective activity against oxygen-glucose deprivation-induced cell death in Sprague-Dawley rat primary neuronal cells assessed as cell viability at 250 uM treated at onset of recovery period and measured at 24 hrs of recovery by MTT assay relative to control; assay type: functional; details: Primary neuron, read-out: Activity; how it was run: as §2
Primary neuron [18] = assay: Neuroprotective activity against oxygen-glucose deprivation-induced ischemia in Sprague-Dawley rat primary neuronal cells assessed as reduction in lipid peroxidation at 10 to 250 uM measured after 4 hrs of recovery post OGD by fluorometric assay; assay type: functional, cell-based
Mus musculus [19] = assay: as §1, with “hippocampal CA1” for “cortical”; assay type: functional; set-up: scale not given: the % may be the effect or the level left
Primary neuron [20] = assay: Neuroprotective activity against oxygen-glucose deprivation-induced ischemia in Sprague-Dawley rat primary neuronal cells assessed as reduction in ROS generation at 10 to 250 uM measured after 2 hrs of recovery post OGD by fluorometric assay; assay type: functional, cell-based
How it was run: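 Primary rat cortical neurons exposed to 4 h OGD; compound added at onset of recovery together with a cell-permeable ROS probe. Fluorescence (ex 490/em 535 nm) read after 2 h recovery and expressed as % of control. Mean of four independent experiments.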

Rattus norvegicus = assay: Antiinflammatory activity in Fisher 344 rat model of carrageenan-induced edema assessed as inhibition of carrageenan-induced paw edema at 0.01 mmol/kg, ip dosed simultaneously with carrageenan injection relative to control; assay type: functional; details: Fisher 344, ip
How it was run: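 Fisher 344 rats (150–200 g), both sexes. Edema was induced by intradermal injection of 0.1 mL 2% carrageenan in water into the right hind paw. Compound was suspended in water with a few drops of Tween 80. Rats were euthanized 3.5 h later. The injected-minus-uninjected paw weight difference was compared with water or Tween-water controls as % inhibition. Mean of two experiments, n = 6 each.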

[21] = Antioxidant activity assessed as inhibition of linoleic acid peroxidation activity at 10 uL; assay type: functional; set-up: scale not given: the % may be the effect or the level left
How it was run: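 AAPH-initiated peroxidation of sodium linoleate dispersion (16 mM, 10 μL) in 0.05 M phosphate buffer pH 7.4 at 37 °C under air. Initiator was 50 μL of 40 mM AAPH, with 10 μL compound added. Conjugated diene hydroperoxide followed at 234 nm. Trolox as reference.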

Primary neuron [22] = assay: as §4, with “Neuroprotective activity against” for “Cytotoxicity in”, “deprivation-induced cell death in” for “deprivation-induced”, “increase” for “reduction”, “10” for “250”; assay type: functional, cell-based; how it was run: as §5
[23] = Neuroprotective activity against oxygen-glucose deprivation-induced cell death in Sprague-Dawley rat primary neuronal cells assessed as cell viability at 10 uM treated at onset of recovery period and measured at 24 hrs of recovery by MTT assay relative to control; assay type: functional; details: Primary neuron, read-out: Activity; how it was run: as §2

SMILES: COc1ccc2nc(Cl)c(/C=[N+](\[O-])C(C)(C)C)cc2c1
- Activity [1]: 4%
- Activity (Mus musculus [2]): 90%
- inhibition [3]: 29%
- viability at 100 µM [4]: 77.1%
- Activity (Mus musculus [5]): Active
- Activity (Mus musculus [6]): Active
- Activity (Mus musculus [7]): 39%
- Activity (Mus musculus [8]): Active
- Activity [9]: 5%
- Activity [10]: 7%
- Activity (Mus musculus [11]): 11.8%
- Activity [12]: Toxic
- Activity (Mus musculus [13]): 84%
- Activity [14]: 100%
- Activity [15]: 3%
- Activity (Mus musculus [16]): 44%
- viability at 250 µM [17]: 65.9%
- Activity (Primary neuron [18]): Active
- Activity (Mus musculus [19]): 33%
- Activity (Primary neuron [20]): Active
- inhibition in vivo at 10 µmol/kg (Rattus norvegicus): 48.5%
- Activity [21]: 22%
- Activity (Primary neuron [22]): Active
- viability at 10 µM [23]: 52%
